Measurements as given in ChEMBL document CHEMBL1932989, “Dibasic biphenyl H3 receptor antagonists: Steric tolerance for a lipophilic side chain” (Eur J Med Chem, 2012).
The source made the active and inactive calls. The calls are words filed in the database; no cut-off is given here.

Columns and labels:
[1] = biological target: T1, Histamine H3 receptor (Homo sapiens, UniProt Q9Y5N1); experiment: Displacement of [3H]RAMHA from human histamine H3 receptor expressed in GPCR97 transfected human SK-N-MC cells; assay type: cell-based
T1 sequence (Q9Y5N1 whole entry): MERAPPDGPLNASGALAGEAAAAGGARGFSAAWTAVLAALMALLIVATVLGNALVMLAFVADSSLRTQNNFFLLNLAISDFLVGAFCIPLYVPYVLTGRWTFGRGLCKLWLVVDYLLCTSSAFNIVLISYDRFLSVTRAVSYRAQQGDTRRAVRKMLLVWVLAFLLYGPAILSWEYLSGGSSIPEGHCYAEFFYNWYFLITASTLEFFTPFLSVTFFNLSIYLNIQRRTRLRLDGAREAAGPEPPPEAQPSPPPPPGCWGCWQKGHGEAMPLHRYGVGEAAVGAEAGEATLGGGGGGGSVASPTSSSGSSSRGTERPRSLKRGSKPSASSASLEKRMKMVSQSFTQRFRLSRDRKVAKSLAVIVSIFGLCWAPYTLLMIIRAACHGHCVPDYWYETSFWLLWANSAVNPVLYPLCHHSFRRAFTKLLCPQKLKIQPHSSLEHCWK
In short: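 SK-N-MC cell membranes stably expressing human H3; 60 min at room temperature with 0.5 nM [3H]-(R)-α-methylhistamine, competitor 0.01 nM–10 μM. Filtration, two washes with ice-cold 50 mM Tris–HCl/5 mM EDTA. Nonspecific binding with 10 μM histamine. pIC50 from displacement curves converted to pKi by Cheng–Prusoff; means ± SEM.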

[2] = biological target: Histamine H3 receptor (Rattus norvegicus, UniProt Q9QYN8); experiment: Displacement of [3H]RAMHA from rat histamine H3 receptor in rat cerebral cortex membranes; assay type: cell membranes, Membrane
Chain of Histamine H3 receptor (Rattus norvegicus, UniProt Q9QYN8) (Q9QYN8 whole entry): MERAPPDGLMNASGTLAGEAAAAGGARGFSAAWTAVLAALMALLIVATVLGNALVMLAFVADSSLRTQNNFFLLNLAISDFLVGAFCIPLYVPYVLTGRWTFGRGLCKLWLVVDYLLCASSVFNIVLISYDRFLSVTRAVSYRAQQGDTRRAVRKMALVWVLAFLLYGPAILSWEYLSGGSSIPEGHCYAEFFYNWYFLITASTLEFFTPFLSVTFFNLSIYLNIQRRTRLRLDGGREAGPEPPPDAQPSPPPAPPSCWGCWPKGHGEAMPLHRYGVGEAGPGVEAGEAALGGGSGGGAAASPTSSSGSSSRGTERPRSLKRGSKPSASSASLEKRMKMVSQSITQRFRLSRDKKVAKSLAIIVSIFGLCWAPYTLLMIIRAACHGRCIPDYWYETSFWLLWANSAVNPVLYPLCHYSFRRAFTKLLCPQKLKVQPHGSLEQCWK
In short: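 Rat brain membranes (Kilpatrick method) incubated 45 min with 0.5 nM [3H]-(R)-α-methylhistamine and compound (0.03 nM–10 μM) in 50 mM Tris–HCl pH 7.4, 50 mM NaCl, 0.5 mM EDTA. Vacuum filtration, two ice-cold buffer rinses. Nonspecific binding with 10 μM thioperamide. pIC50 converted to pKi via Cheng–Prusoff; means ± SEM.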

[3] = biological target: T1, Histamine H3 receptor; experiment: Antagonist activity at human histamine H3 receptor expressed in human SK-N-MC cells assessed as inhibition of (R)-alpha-methylhistamine-induced effect after 6 hrs by beta-galactosidase reporter gene assay; assay type: functional, cell-based
In short: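 SK-N-MC cells expressing human H3 receptor and a β-galactosidase reporter; compounds (1 nM–10 µM) added 10 min before (R)-α-methylhistamine (0.1–100 nM), forskolin 5 µM added 5 min after compound. Incubated 6 h at 37 °C, cells lysed, chlorophenol red β-D-galactopyranoside colour read at 570 nm. Response as % agonist maximum; pKB by Furchgott equation, or pD2' by Van Rossum for non-surmountable antagonism; mean ± SEM.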

[4] = biological target: Histamine H4 receptor (Homo sapiens, UniProt Q9H3N8); experiment: Displacement of [3H]histamine from human histamine H4 receptor expressed in GPCR97 transfected human SK-N-MC cells; assay type: cell-based
In short: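 Membranes of SK-N-MC cells stably expressing human H4, 60 min at room temperature with 10 nM [3H]-histamine, competitor 0.01 nM–10 μM. Filtration with two ice-cold Tris–HCl/EDTA washes. 10 μM histamine defined nonspecific binding. pKi derived from pIC50 by Cheng–Prusoff.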

[5] = biological target: Histamine H1 receptor (Cavia porcellus) (UniProt P31389); experiment: Antagonist activity at histamine H1 receptor in guinea pig longitudinally mounted ileum assessed as […] up to 10 uM […]; assay type: functional, tissue-based
Chain of Histamine H1 receptor (Cavia porcellus) (P31389 whole entry): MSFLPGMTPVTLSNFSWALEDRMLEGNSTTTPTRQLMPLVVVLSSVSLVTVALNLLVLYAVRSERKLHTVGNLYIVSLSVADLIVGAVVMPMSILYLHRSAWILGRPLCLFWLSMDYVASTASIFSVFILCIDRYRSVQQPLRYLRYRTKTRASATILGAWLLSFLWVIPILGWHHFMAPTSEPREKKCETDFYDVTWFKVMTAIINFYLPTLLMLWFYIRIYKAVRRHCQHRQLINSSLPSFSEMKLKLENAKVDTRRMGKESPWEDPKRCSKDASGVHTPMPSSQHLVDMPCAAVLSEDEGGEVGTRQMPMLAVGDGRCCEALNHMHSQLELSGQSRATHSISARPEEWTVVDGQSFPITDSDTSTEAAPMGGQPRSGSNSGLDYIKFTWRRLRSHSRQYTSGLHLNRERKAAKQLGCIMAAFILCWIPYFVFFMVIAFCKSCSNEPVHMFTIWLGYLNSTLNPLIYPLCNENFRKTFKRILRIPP

[6] = biological target: Histamine H2 receptor (Cavia porcellus) (UniProt P47747); experiment: Antagonist activity at histamine H2 receptor in guinea pig spontaneously beating isolated atria assessed as changes in rate of spontaneous beating at 1 uM by cardiotachograph analysis
Chain of Histamine H2 receptor (Cavia porcellus) (P47747 whole entry): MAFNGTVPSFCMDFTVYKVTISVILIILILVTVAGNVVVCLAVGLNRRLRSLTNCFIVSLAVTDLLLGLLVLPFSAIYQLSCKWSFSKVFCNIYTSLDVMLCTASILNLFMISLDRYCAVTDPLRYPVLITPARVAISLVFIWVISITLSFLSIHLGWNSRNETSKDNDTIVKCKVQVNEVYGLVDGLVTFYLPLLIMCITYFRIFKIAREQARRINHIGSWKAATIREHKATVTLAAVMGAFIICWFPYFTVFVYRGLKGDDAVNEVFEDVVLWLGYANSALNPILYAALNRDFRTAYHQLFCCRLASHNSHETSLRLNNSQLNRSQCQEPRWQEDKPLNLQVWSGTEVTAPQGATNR

[7] = biological target: Histamine H2 receptor (Cavia porcellus) (UniProt P47747); conditions: Ileum
[8] = biological target: Neuronal acetylcholine receptor subunit alpha-7 (Homo sapiens) (UniProt P36544); experiment: Displacement of [125I]alpha-bungarotoxin from human alpha7 nicotinic receptor at 1 uM by scintillation counting
Chain of Neuronal acetylcholine receptor subunit alpha-7 (Homo sapiens) (P36544 whole entry): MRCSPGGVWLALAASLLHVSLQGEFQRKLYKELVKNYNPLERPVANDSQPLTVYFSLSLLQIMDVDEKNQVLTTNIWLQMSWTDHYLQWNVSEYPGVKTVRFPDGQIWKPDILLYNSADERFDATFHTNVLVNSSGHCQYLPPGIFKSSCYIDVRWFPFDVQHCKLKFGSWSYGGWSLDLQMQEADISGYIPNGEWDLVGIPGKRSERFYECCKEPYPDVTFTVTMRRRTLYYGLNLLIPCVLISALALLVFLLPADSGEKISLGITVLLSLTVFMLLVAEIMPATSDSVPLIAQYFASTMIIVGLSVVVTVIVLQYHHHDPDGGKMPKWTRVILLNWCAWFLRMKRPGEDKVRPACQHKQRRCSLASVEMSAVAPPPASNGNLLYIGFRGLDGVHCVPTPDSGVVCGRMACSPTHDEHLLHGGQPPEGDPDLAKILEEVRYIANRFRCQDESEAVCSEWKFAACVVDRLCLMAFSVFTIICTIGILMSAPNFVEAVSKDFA
In short: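 Membrane homogenates bearing human α7 nicotinic receptor (20 µg protein) incubated 120 min at 37 °C with 0.05 nM [125I]α-bungarotoxin in 50 mM K2HPO4/KH2PO4 pH 7.4, 10 mM MgCl2, 0.1% BSA. Nonspecific binding with 1 µM α-bungarotoxin. Filtration on PEI-soaked glass fibre, scintillation counting; % inhibition of specific binding, duplicate.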

Row | SMILES | Ki [1] | Ki [2] | pKb [3] | Ki [4] | Activity [5] | Activity [6] | pKb [7] | inhibition [8]
1 | c1ccc(CC(c2ccc(-c3ccc(CN4CCCCC4)cc3)cc2)N2CCCCC2)cc1 (racemic) | 19.1 nM | 112 nM | 8.3 | ≥ 31600 nM | inactive | inactive |  | 
2 | CCCC[C@H](c1ccc(-c2ccc(CN3CCCCC3)cc2)cc1)N1CCC[C@H]1C | 2.45 nM | 12.6 nM | 8.8 | ≥ 31600 nM | inactive |  | 5.13 | 
3 | CCCC[C@@H](c1ccc(-c2ccc(CN3CCCCC3)cc2)cc1)N1CCC[C@H]1C | 2.34 nM | 16.2 nM | 8.58 | ≥ 31600 nM | inactive | inactive |  | 
4 | COc1ccc(OCCC[C@@H](c2ccc(-c3ccc(CN4CCCCC4)cc3)cc2)N2CCC[C@@H]2C)cc1 | 2.04 nM | 2.09 nM | 8.71 | ≥ 31600 nM | inactive | inactive |  | 
5 | CN(C)C(Cc1ccccc1)c1ccc(-c2ccc(CN3CCCCC3)cc2)cc1 (racemic) | 16.6 nM | 30.2 nM | 7.56 | ≥ 31600 nM | inactive | inactive |  | 
6 | CCCCC(c1ccc(-c2ccc(C)cc2)cc1)N1CCCCC1 (racemic) | 13500 nM | 43700 nM |  | ≥ 31600 nM |  | inactive |  | 
7 | c1cc(-c2ccc(CN3CCCCC3)cc2)ccc1CN1CCCCC1 |  |  | 8.77 |  |  |  |  | 
8 | CCCC[C@@H](c1ccc(-c2ccc(CN3CCCCC3)cc2)cc1)N1CCC[C@@H]1C | 1.26 nM | 1.41 nM | 8.37 | ≥ 31600 nM | inactive | inactive |  | 
9 | COCCC[C@@H](c1ccc(-c2ccc(CN3CCCCC3)cc2)cc1)N1CCC[C@@H]1C | 0.871 nM | 1.78 nM | 10 | ≥ 31600 nM | inactive | inactive |  | 
10 | CCCC[C@H](c1ccc(-c2ccc(CN3CCCCC3)cc2)cc1)N1CCCC[C@@H]1C | 3.02 nM | 26.3 nM | 8.91 | ≥ 31600 nM | inactive | inactive |  | 
11 | COCCC[C@H](c1ccc(-c2ccc(CN3CCCCC3)cc2)cc1)N1CCC[C@@H]1C | 2 nM | 1.48 nM | 9.64 | ≥ 31600 nM | inactive | inactive |  | 
12 | C[C@@H]1CCCN1Cc1ccc(-c2ccc(C(Cc3ccccc3)N3CCCCC3)cc2)cc1 (mixture of isomers) | 5.62 nM | 29.5 nM | 8.87 | ≥ 31600 nM | inactive | inactive |  | 
13 | C[C@H]1CCCN1[C@H](CCCOc1ccccc1)c1ccc(-c2ccc(CN3CCCCC3)cc2)cc1 | 0.513 nM | 6.61 nM | 8.48 | ≥ 31600 nM | inactive | inactive |  | inactive

More lines, in order of falling Ki [1], values ahead:

Row | Ki [1] | Ki [2] | pKb [3] | Ki [4] | Activity [5] | Activity [6] | pKb [7] | SMILES | inhibition [8]
14 | 12900 nM | 60300 nM |  | ≥ 31600 nM |  | inactive |  | CCCCCc1ccc(-c2ccc(CN3CCCCC3)cc2)cc1 | 
15 | 2.57 nM | 4.68 nM | 9.15 | ≥ 31600 nM | inactive | inactive |  | C[C@H]1CCCN1[C@@H](CCCOc1ccccc1)c1ccc(-c2ccc(CN3CCCCC3)cc2)cc1 | 
16 | 2.45 nM | 26.3 nM | 8.94 | ≥ 31600 nM | inactive | inactive |  | CCCC[C@@H](c1ccc(-c2ccc(CN3CCCCC3)cc2)cc1)N1CCCC[C@@H]1C | 
17 | 1.55 nM | 8.71 nM | 8.81 | ≥ 31600 nM | inactive | inactive |  | CCCC[C@H](c1ccc(-c2ccc(CN3CCCCC3)cc2)cc1)N1CCC[C@@H]1C | 
18 | 1.48 nM | 3.55 nM | 9.16 | ≥ 31600 nM | inactive | inactive |  | C[C@@H]1CCCN1Cc1ccc(-c2ccc(CN3CCCCC3)cc2)cc1 | 
19 | 1.29 nM | 4.27 nM | 8.81 | ≥ 31600 nM | inactive | inactive |  | CCCCC(c1ccc(-c2ccc(CN3CCCCC3)cc2)cc1)N1CCCCC1 (racemic) | 
20 | 1.26 nM | 6.61 nM | 8.71 | ≥ 31600 nM | inactive | inactive |  | COc1ccc(OCCC[C@H](c2ccc(-c3ccc(CN4CCCCC4)cc3)cc2)N2CCC[C@@H]2C)cc1 | 
21 | 0.661 nM | 0.372 nM | 9.46 | ≥ 31600 nM | inactive | inactive |  | C[C@H]1CCCN1Cc1ccc(-c2ccc(CN3CCCCC3)cc2)cc1 | 
